Assay outcomes deposited in PubChem by Broad Institute.
Only some compounds are listed: those with a hit (about 1.3% of all), similar ones and a draw of the others.
PAX8 reporter: lowers PAX8-driven luciferase in RMG-I cells. RMG-I TPO-luciferase reporter, SteadyGlo, 24 h. inhibition, % at 12.6 µM. 360,000 compounds, 1.2% hits;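 active means mean replicate inhibition at least 60% with every replicate also reaching 60%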;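 further: luciferase light reporting Pax8 driven TPO promoter activity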
FN deposit inh: fibronectin deposition inhibition; 350,000 compounds, 0.086% hits; inhibition, % at 12.6 µM; AH1F fibroblasts, Alexa488-fibronectin deposition fluorescence, overnight;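 active means mean inhibition across replicates of 30% or more, regardless of how many single replicates reach that level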
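test system = AH1F fibroblasts assembling fluorescent fibronectin matrix | quantity = 10000 AH1F cells per well | buffer or medium = DMEM plus 2% serum, read in PBS | doses = single dose, pinned | incubation = 1 h cell attachment, overnight exposure to compound and label | detection = fluorescence at 485 nm excitation, 525 nm emission | read-out basis = inhibition from reduced deposited-fibronectin fluorescence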
RAD54 branch: blocks human RAD54 Holliday junction branch migration; FAM/BHQ fluorescence; inhibition, % at 10.4 µM; 360,000 compounds, 0.14% hits;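 active means mean normalized replicate activity at least 40 and at least half of replicates scoring 40 or more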;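 further: inhibitors cause a drop in the FAM fluorescence signal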
Target sequence (Q92698 whole entry, looked up): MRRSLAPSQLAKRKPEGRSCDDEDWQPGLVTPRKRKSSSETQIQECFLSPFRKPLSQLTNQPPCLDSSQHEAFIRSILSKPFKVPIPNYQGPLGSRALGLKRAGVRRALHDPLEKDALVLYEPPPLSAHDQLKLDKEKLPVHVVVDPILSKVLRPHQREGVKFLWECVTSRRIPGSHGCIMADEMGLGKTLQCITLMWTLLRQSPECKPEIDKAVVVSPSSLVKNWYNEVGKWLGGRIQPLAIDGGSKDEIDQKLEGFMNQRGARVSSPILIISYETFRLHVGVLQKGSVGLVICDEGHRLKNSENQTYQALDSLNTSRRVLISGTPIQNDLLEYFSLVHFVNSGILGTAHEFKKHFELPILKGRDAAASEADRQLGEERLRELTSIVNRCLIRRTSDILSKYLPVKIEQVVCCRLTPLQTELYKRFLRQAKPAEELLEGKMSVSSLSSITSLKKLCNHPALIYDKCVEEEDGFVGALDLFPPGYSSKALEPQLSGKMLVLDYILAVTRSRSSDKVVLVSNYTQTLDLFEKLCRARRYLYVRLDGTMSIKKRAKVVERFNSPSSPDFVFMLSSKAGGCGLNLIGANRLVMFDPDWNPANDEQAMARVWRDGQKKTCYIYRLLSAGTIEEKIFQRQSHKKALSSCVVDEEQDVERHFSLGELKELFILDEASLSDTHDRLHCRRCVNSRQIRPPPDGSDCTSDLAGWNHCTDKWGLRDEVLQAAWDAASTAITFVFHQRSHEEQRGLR
RAD52 anneal inh: blocks human RAD52 DNA annealing; 360,000 compounds, 0.46% hits; recombinant RAD52 DNA annealing, FRET fluorescence; inhibition, % at 18.7 µM; P43351; AID 651710;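 active means every replicate showing at least 50% inhibition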
Hits are given with their value; i = inactive; nt = no result shown; + = active, no number.

SMILES | PAX8 reporter | FN deposit inh | RAD54 branch | RAD52 anneal inh
O=C(c1ccc([N+](=O)[O-])s1)N1CCN(c2ccccc2)CC1 | i | i | nt | i
CN(C[C@H]1N[C@@H](CO)[C@@H]1c1ccc(C2=CCCC2)cc1)C(=O)c1cccc(F)c1 | 110.9 | i | i | i
CC(C)(C)C(=O)/C(=C/c1ccc(Cl)cc1)n1cncn1 | 86 | i | i | i
COc1cccc(-c2ccc3c(c2)[C@@H]2[C@@H](CCN2C(=O)c2ccccc2F)[C@H](CO)N3C)c1 | 72 | i | i | i
CCN(CC)CCNC(=O)c1ccc(NC(=O)/C=C/c2cc(OC)c(OC)c(OC)c2)cc1 | i | i | 62 | i
C[C@@H]1CN([C@H](C)CO)C(=O)c2cc(NS(=O)(=O)c3ccc(Cl)cc3)ccc2O[C@@H](C)CCCCO[C@H]1CN(C)C(=O)C1CCCCC1 | 85 | i | i | i
C[C@H](CO)N1C[C@H](C)[C@@H](CN(C)S(=O)(=O)c2ccc(Cl)cc2)OCCCC[C@H](C)Oc2ccc(NS(=O)(=O)c3ccccc3)cc2C1=O | 75.9 | i | nt | i
COc1cccc(/C=C2\SC(=S)N(CCC(=O)N3CCCCC3CCO)C2=O)c1 (centres undefined) | 70.2 | i | i | i
CCc1cc(OCCN(C)C)ccc1Cl | i | nt | nt | i
CC(C)CC#Cc1ccc2c(c1)O[C@H](CN(C)S(=O)(=O)c1ccc(F)cc1)[C@@H](C)CN([C@@H](C)CO)S2(=O)=O | 101 | i | i | i
CCN(Cc1ccccc1)S(=O)(=O)CCNC(=O)c1ccc(OC)cc1 | i | i | i | i
CCN(CC)C(=O)CSc1nnc(-c2ccc(O)cc2)n1CC1CCCO1 (centres undefined) | i | i | i | nt
CC(C)C[C@H]1CNC(=O)C(=O)N1C[C@@H]1CCCN1C[C@H](CC(C)C)N1C[C@H](Cc2ccc(O)cc2)N(CCc2ccccc2)C(=O)C1=O | i | + | nt | i
N#Cc1ccc(-c2ccc3c(c2)[C@@H]2[C@@H](CCN2C(=O)Cc2ccccc2)[C@@H](CO)N3)cc1 | i | i | i | i
COCC(=O)N1CCC2(CC1)CN(C(=O)NC1CCCC1)[C@@H](CO)c1c2c2ccc(OC)cc2n1C | 68 | nt | nt | i
COc1ccccc1OCC(=O)N1CCC2(CC1)CC(=O)c1ccccc1O2 | i | i | i | i
Cc1cc(C)c(NC(=O)CSc2nnc(CN3CCOCC3)n2C)c(C)c1 | i | i | i | i
O=C(CCNC(=O)c1ccc([N+](=O)[O-])cc1)Nc1ccccc1N1CCCC1 | i | i | i | i
NC(=S)NN=Cc1nccc2c(C(F)(F)F)cccc12 | 73 | i | i | i
O=C(Nc1cc(C(F)(F)F)ccc1N1CCOCC1)C1CC1 | i | nt | i | i
Cc1c(NC(=O)c2ccc3nsnc3c2)cccc1[N+](=O)[O-] | i | 32.8 | i | i
O=C(c1cccs1)N1C[C@H](O)[C@@H](n2cc(C3CC3)nn2)C[C@@H]1c1ccccc1 | 98 | i | i | i
Cc1ccc(S(=O)(=O)N(C)C[C@@H]2Oc3c(NS(=O)(=O)c4ccc(Cl)cc4)cccc3C(=O)N([C@@H](C)CO)C[C@H]2C)cc1 | i | nt | i | i
CCOc1ccc2[nH]c(=S)[nH]c2c1 | nt | nt | i | nt
C[C@H](CO)N1C[C@H](C)[C@H](CN(C)Cc2ccc(C(F)(F)F)cc2)OCCCC[C@H](C)Oc2ccc(NC(=O)Nc3ccccc3)cc2C1=O | 85 | i | i | nt
SMILES | PAX8 reporter | FN deposit inh | RAD54 branch | RAD52 anneal inh
COc1ccc(CN(C)C[C@@H]2Oc3ccc(NC(=O)C4CCCCC4)cc3CC(=O)N([C@@H](C)CO)C[C@@H]2C)cc1 | nt | nt | i | i
C/C(=C\CNc1ncnc2nc[nH]c12)CO | nt | nt | i | i
C[C@@H]1CCCCO[C@@H](CN(C)Cc2ccc(C(F)(F)F)cc2)[C@H](C)CN([C@@H](C)CO)C(=O)c2cc(NS(=O)(=O)c3ccccc3)ccc2O1 | 111 | i | i | i
COc1cc(/C=C2\SC(=S)N(CCC(=O)N3CCCCC3)C2=O)cc(OC)c1OC | 100 | i | i | i
C[C@H]1CCCCO[C@@H](CN(C)Cc2ccc(C(=O)O)cc2)[C@@H](C)CN([C@@H](C)CO)C(=O)c2cc(NC(=O)c3ccncc3)ccc2O1 | i | nt | i | 106
CCCNC(=O)N1CC2(C1)CN(C(=O)COC)[C@@H](CO)c1[nH]c3cc(OC)ccc3c12 | i | nt | nt | i
C[C@H]1CCCCO[C@@H](CN(C)Cc2ccncc2)[C@@H](C)CN([C@@H](C)CO)C(=O)c2cc(NC(=O)c3ccncc3)ccc2O1 | i | i | i | i
COc1cc(OC)c2c(-c3cccc(-c4ccc(NC(C)=O)cc4)c3)cc(=O)oc2c1 | 79 | nt | i | i
CCCc1nnc(NC(=O)CCS(=O)(=O)c2ccccc2)s1 | 78 | i | i | i
N#C[C@@H]1[C@@H](c2ccc(-c3ccccc3F)cc2)[C@@H](CO)N1C(=O)Cc1ccccc1 | i | i | i | i
CN1C(=O)c2cc(NS(=O)(=O)c3ccc(Cl)cc3)ccc2OC[C@@H]2O[C@H](CC(=O)N3CCc4ccccc4C3)CC[C@@H]21 | 61 | i | i | i
NS(=O)(=O)c1ccc(Sc2nc3ccccc3s2)c([N+](=O)[O-])c1 | 77.8 | i | i | i
CN1C(=O)c2cc(NS(=O)(=O)c3ccc(Cl)cc3)ccc2OC[C@H]2O[C@@H](CC(=O)N3CCc4ccccc4C3)CC[C@H]21 | i | i | i | i
COCCNC(=S)Nc1ccc2nc(N3CCOCC3)cc(C)c2c1 | i | i | i | i
CCOC(=O)N1CCN(C(=O)C2CCN(c3nnc(-n4cccc4)s3)CC2)CC1 | i | i | i | i
O=C(Nc1ccon1)c1ccccc1F | nt | i | nt | nt
Cc1ccc(S(=O)(=O)Nc2ccc3c(c2)CC(=O)N([C@@H](C)CO)C[C@@H](C)[C@H](CN(C)Cc2ccc(-c4ccccc4)cc2)O3)cc1 | nt | nt | i | 83
O=C(NC1CCC1)[C@H]1[C@H](CO)[C@H]2Cn3c(ccc(-c4ccccc4F)c3=O)[C@H]2N1Cc1ccncc1 | i | nt | i | 71
CN1C[C@@H]2[C@H](c3ccccc31)[C@H](CO)N2Cc1ccccc1Cl | 109 | i | i | i
C/C(=N\NC(=O)c1cc(C)[nH]n1)c1cccs1 | i | i | i | i
CC1(C)N=C(N)N=C(N)N1CCCCc1ccccc1 | 73 | i | nt | i
O=C(CN1CCCCC1)Nc1ccccc1 | nt | i | i | nt
C[C@@H]1CN([C@H](C)CO)C(=O)c2cc(NC(=O)Nc3ccc(C(F)(F)F)cc3)ccc2O[C@@H](C)CCCCO[C@H]1CN(C)Cc1ccc(Cl)c(Cl)c1 | 91 | nt | i | i
O=C(c1ccccc1F)N1CC(=O)N2[C@@H](CO)[C@@H](c3ccc(C#Cc4ccc(F)cc4)cc3)[C@@H]2C1 | 108 | i | nt | i
CCN1C(=O)[C@@H]2Cc3c([nH]c4ccccc34)C(c3cc(OC)c(OC)c(OC)c3)N2C1=S (some centres undefined) | i | i | i | i
SMILES | PAX8 reporter | FN deposit inh | RAD54 branch | RAD52 anneal inh
CC(C)C[C@@H](CN1CCC[C@H]1CN1C(=O)C(=O)NC[C@@H]1Cc1ccccc1)N1C[C@H](Cc2ccccc2)N(CC2CCCCCC2)C(=O)C1=O | 65 | i | nt | i
C[C@@H]1CN([C@H](C)CO)C(=O)c2cccc(NC(=O)Nc3ccc(C(F)(F)F)cc3)c2O[C@@H]1CN(C)CC1CCCCC1 | nt | nt | i | 56.9
O=C(C[C@@H]1CC[C@H]2[C@@H](COC[C@H](O)CN2S(=O)(=O)c2ccccc2)O1)NCC1CCCCC1 | i | i | i | 53
Cc1cn2c(nc1=O)OC1CC2OC1CO (centres undefined) | i | i | i | i
Cn1c(/C(C#N)=C/c2ccc(-c3ccc(S(N)(=O)=O)cc3)o2)nc2ccccc21 | 75.5 | i | i | nt
Cc1ccc(S(=O)(=O)Nc2cccc3c2O[C@@H](CN(C)C(=O)Nc2ccc(C(F)(F)F)cc2)[C@@H](C)CN([C@H](C)CO)C3=O)cc1 | 104.3 | i | i | i
COc1ccc(S(=O)(=O)N2CCN(C(=O)NC3CCCCC3)CC2)cc1OC | nt | nt | i | nt
C[C@H]1CN([C@@H](C)CO)S(=O)(=O)c2ccc(C#Cc3ccc(F)cc3)cc2O[C@H]1CN(C)C(=O)NC1CCCCC1 | 78 | i | i | i
